Assay results taken from ChEMBL document CHEMBL3272032, “Antifolate studies. Activities of 40 potential antimalarial compounds against sensitive and chlorguanide triazine resistant strains of folate-requiring bacteria and Escherichia coli” (J Med Chem, 1977).
Active and inactive are the calls of the source. The rule behind the calls is not given here.

Legend:
Enterococcus faecium [1] = test: Antibacterial activity against sensitive Streptococcus faecium ATCC 8043 assessed as reduction in growth; assay type: functional, organism-based
Method in brief: (§1)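 Folate-requiring strains grown in medium with folic acid, 0.002 µg/ml for S. faecium and 0.001 µg/ml for L. casei; P. cerevisiae given folinic acid, 0.001 µg/ml. Resistant substrains came from serial transfer in rising chlorguanide triazine, and the most resistant were used. Compounds tested up to 1000 µg/ml, or 100 µg/ml when supply was limited. Growth read as Klett turbidity; IC50 is the µM concentration giving 50% growth inhibition.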

Plasmodium berghei [2] = test: Antimalarial activity against Plasmodium berghei infected in sc dosed mouse assessed as active dose required to increase of 100% in mean survival time; assay type: functional; details: read-out: MED
Method in brief: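 Mice received a standard blood-induced P. berghei inoculum and were then treated with one subcutaneous dose of compound suspended in peanut oil. The minimum active dose is the lowest dose that raised mean survival time by 100%.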

Escherichia coli [3] = test: Antibacterial activity against sensitive Escherichia coli ATCC 10536 assessed as reduction in growth in presence of p-aminobenzoic acid; assay type: functional, organism-based
Method in brief: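 Reversal test. Drug inhibition was challenged with PABA in Sahyun et al. medium plus 0.6% acid-hydrolyzed casein. Growth read as turbidity on a Klett-Summerson colorimeter. Scored as reversal or nonreversal of the drug inhibition.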

Pediococcus [4] = test: Antibacterial activity against sensitive Pediococcus cerevisiae ATCC 808 assessed as reduction in growth in presence of 0.001 ug/ml folinic acid; assay type: functional
Method in brief: (§2)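 P. cerevisiae grown with folinic acid at 0.001 μg/ml in the earlier-described medium. Turbidity read on a Klett-Summerson colorimeter. IC50 is the micromolar concentration reducing growth to 50% of control. Top concentration was 1000 μg/ml, or 100 μg/ml when supply was limited.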

Enterococcus faecium [5] = test: Antibacterial activity against chlorguanide triazine-resistant Streptococcus faecium ATCC 8043 assessed as reduction in growth in presence of 0.002 ug/ml folic acid; assay type: functional, organism-based; method in brief: as §1
Pediococcus [6] = test: Antibacterial activity against chlorguanide triazine-resistant Pediococcus cerevisiae ATCC 808 assessed as reduction in growth in presence of 0.001 ug/ml folinic acid; assay type: functional; method in brief: as §1
Pediococcus [7] = test: Fold increase in resistance, ratio of IC50 for chlorguanide triazine-resistant Pediococcus cerevisiae ATCC 808 to IC50 for sensitive Pediococcus cerevisiae ATCC 808; assay type: functional
Method in brief: (§3)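 Resistant substrains were made by serial transfer in rising concentrations of cycloguanil, and the most resistant isolate of each organism was used. Both strains were assayed turbidimetrically under identical conditions. FIR = IC50 of the resistant strain divided by IC50 of the sensitive parent.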

Lacticaseibacillus casei [8] = test: Antibacterial activity against chlorguanide triazine-resistant Lactobacillus casei ATCC 7469 assessed as reduction in growth in presence of 0.001 ug/ml folic acid; assay type: functional, organism-based; method in brief: as §1
Enterococcus faecium [9] = test: Fold increase in resistance, ratio of IC50 for chlorguanide triazine-resistant Streptococcus faecium ATCC 8043 to IC50 for sensitive Streptococcus faecium ATCC 8043; assay type: functional
Method in brief: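 Resistant S. faecium substrain raised by serial transfer in increasing chlorguanide triazine. IC50 (µM, 50% growth inhibition by turbidity) was found for resistant and parent strains in folic acid (0.002 µg/ml) medium. Fold increase taken as IC50 resistant / IC50 sensitive.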

Enterococcus faecium [10] = test: Antibacterial activity against chlorguanide triazine-resistant Streptococcus faecium ATCC 8043 assessed as reduction in growth; assay type: functional, organism-based; method in brief: as §1
Lacticaseibacillus casei [11] = test: Antibacterial activity against chlorguanide triazine-resistant Lactobacillus casei ATCC 7469 assessed as reduction in growth; assay type: functional, organism-based; method in brief: as §1
Lacticaseibacillus casei [12] = test: Fold increase in resistance, ratio of IC50 for chlorguanide triazine-resistant Lactobacillus casei ATCC 7469 to IC50 for sensitive Lactobacillus casei ATCC 7469; assay type: functional; method in brief: as §3
[13] = Antibacterial activity against chlorguanide triazine-resistant Pediococcus cerevisiae ATCC 808 assessed as reduction in growth; assay type: functional; method in brief: as §1
Lacticaseibacillus casei [14] = test: Antibacterial activity against sensitive Lactobacillus casei ATCC 7469 assessed as reduction in growth in presence of 0.001 ug/ml folic acid; assay type: functional, organism-based
Method in brief: (§4)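 Folate-requiring strains in the medium of the earlier assay method. Folic acid was 0.002 μg/ml for S. faecium and 0.001 μg/ml for L. casei. Turbidity read on a Klett-Summerson colorimeter. IC50 is the micromolar concentration reducing growth to 50% of control. Top concentration was 1000 μg/ml, or 100 μg/ml if supply was limited.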

[15] = Antibacterial activity against sensitive Pediococcus cerevisiae ATCC 808 assessed as reduction; assay type: functional; method in brief: as §2
Enterococcus faecium [16] = test: Antibacterial activity against sensitive Streptococcus faecium ATCC 8043 assessed as reduction in growth in presence of 0.002 ug/ml folic acid; assay type: functional, organism-based; method in brief: as §4
Escherichia coli [17] = test: Antibacterial activity against sensitive Escherichia coli ATCC 10536 assessed as reduction in growth; assay type: functional, organism-based
Method in brief: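 Growth inhibition in Sahyun et al. medium plus 0.6% acid-hydrolyzed casein. Growth read as turbidity on a Klett-Summerson photoelectric colorimeter. IC50 is the micromolar concentration giving 50% growth inhibition. Top concentration was 1000 μg/ml, or 100 μg/ml when compound was limited.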

Lacticaseibacillus casei [18] = test: Antibacterial activity against sensitive Lactobacillus casei ATCC 7469 assessed as reduction; assay type: functional, organism-based; method in brief: as §1
Plasmodium berghei [19] = test: Antimalarial activity against Plasmodium berghei infected in sc dosed mouse assessed as dose required to survivors for period of 60 days; assay type: functional
Method in brief: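 Mice infected with a blood-induced P. berghei inoculum were given one subcutaneous dose in peanut oil. Survivors at 60 days counted as cured. The minimum curative dose is the lowest dose that cured any mouse.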

SMILES | IC50 (Enterococcus faecium [1]) [µM] | minimal effective dose (Plasmodium berghei [2]) [mg/kg] | inhibition (Escherichia coli [3]) | inhibition (Pediococcus [4]) | inhibition (Enterococcus faecium [5]) | inhibition (Pediococcus [6]) | Ratio IC50 (Pediococcus [7]) | inhibition (Lacticaseibacillus casei [8]) | Ratio IC50 (Enterococcus faecium [9]) | IC50 (Enterococcus faecium [10]) [µM] | IC50 (Lacticaseibacillus casei [11]) [µM] | Ratio IC50 (Lacticaseibacillus casei [12]) | IC50 [13] [µM] | inhibition (Lacticaseibacillus casei [14]) | IC50 [15] [µM] | inhibition (Enterococcus faecium [16]) | IC50 (Escherichia coli [17]) [µM] | IC50 (Lacticaseibacillus casei [18]) [µM] | MCD (Plasmodium berghei [19]) [mg/kg]
ClC(Cl)(Cl)c1ccc(C(Cl)(Cl)Cl)cc1 | 2000 | 640 | Active | Active | Active | Active | 2 | Active | 1 | 1900 | 990 | 1 | 2000 | Active | 959 | Active | 262 | 1000 | 640
COc1cc(Cc2cnc(N)nc2N)cc(OC)c1OC [TRIMETHOPRIM] | 0.08 | > 640 | Active | inactive | inactive | inactive | 6 | inactive | 15 | 1.2 | 0.017 | 0.09 | 67.5 | inactive | 11.7 | inactive | 0.4 | 0.19 | >640
Nc1ncc(Cc2ccc3c(c2)OCO3)c(N)n1 | 0.25 | 640 | Active | inactive | inactive | inactive | 7.3 | inactive | 96.8 | 24.2 | 0.25 | 0.27 | 90.1 | inactive | 12.3 | inactive | 45 | 0.94 | 640
CC1(C)N=C(N)N=C(N)N1OCCCOc1cc(Cl)c(Cl)cc1Cl | 0.0001 | 20 | Active | inactive | inactive | inactive | 267 | inactive | 190 | 0.019 | 0.4 | 19 | 0.8 | inactive | 0.003 | inactive | 1.7 | 0.021 | 160
N=C(N)N/N=C(\c1ccc(F)cc1)c1ccc(C(F)(F)F)cc1 | 64 | 40 | Active | Active | Active | Active | 1 | Active | 0.6 | 35 | 30 | 1 | 21 | Active | 22 | Active | 17 | 31 | 160
CCN1CCCC(Nc2cc(C)nc(NC(=N)Nc3ccc(Cl)c(Cl)c3)n2)C1 (configuration not stated) | 227 | 20 | Active | Active | Active | Active | 1 | Active | 0.53 | 121 | 55.7 | 0.85 | 39 | Active | 32 | Active | 85 | 65.1 | 40
Nc1nc(N)c2cc(Oc3cc(Cl)cc(Cl)c3)ccc2n1 | 0.009 | 320 | Active | inactive | inactive | inactive | 11.7 | inactive | 144 | 1.3 | 0.04 | 0.16 | 1.4 | inactive | 0.12 | inactive | 2 | 0.25 | 640
Nc1nc(N)c2cc(SCc3ccc(Cl)cc3)ccc2n1 | 0.04 | 320 | Active | inactive | inactive | inactive | 28 | inactive | 25 | 1 | 0.04 | 0.2 | 1.4 | inactive | 0.05 | inactive | 2.9 | 0.2 | 640
